Positions count from the first letter of the chain named.
Assays:
Q320S NAPE-PLD = target: T1, Q320S NAPE-PLD (Homo sapiens, UniProt Q6IQ20, Q320S); experiment: Inhibition of Q320S NAPE-PLD mutant; type: biochemical
T1 sequence (Q6IQ20 1-393 Q320S): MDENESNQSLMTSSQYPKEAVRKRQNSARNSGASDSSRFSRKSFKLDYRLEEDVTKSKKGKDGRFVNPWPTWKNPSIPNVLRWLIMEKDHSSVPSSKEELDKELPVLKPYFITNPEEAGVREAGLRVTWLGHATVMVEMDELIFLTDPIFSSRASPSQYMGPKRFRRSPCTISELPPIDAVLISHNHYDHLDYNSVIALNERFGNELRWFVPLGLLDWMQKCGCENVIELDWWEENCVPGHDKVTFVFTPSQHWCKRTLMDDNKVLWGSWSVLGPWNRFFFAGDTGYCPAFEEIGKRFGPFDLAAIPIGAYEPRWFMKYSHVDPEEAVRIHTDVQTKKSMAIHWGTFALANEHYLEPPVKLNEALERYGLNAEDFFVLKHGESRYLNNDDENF

Human HEK-293 cells = experiment: NAPE and FAE levels in intact HEK-293 cells by LC-MS; type: cell-based; settings: 50 μM, 4 hours
How it was run: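 Human HEK-293 cells, which express NAPE-PLD constitutively, incubated with test compound at 50 μM for 4 h. Lipid extracts then prepared, and NAPE and fatty acid ethanolamide levels measured by liquid chromatography-mass spectrometry.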

[1] = Solubility in assay buffer; type: physicochemical; settings: microscopic inspection of assay wells
[2] = target: T2, human fatty acid amide hydrolase (FAAH)-1 (Homo sapiens, UniProt O00519); experiment: Selectivity: FAAH-1 activity; type: biochemical; settings: 300 μM
T2 sequence (O00519 1-579): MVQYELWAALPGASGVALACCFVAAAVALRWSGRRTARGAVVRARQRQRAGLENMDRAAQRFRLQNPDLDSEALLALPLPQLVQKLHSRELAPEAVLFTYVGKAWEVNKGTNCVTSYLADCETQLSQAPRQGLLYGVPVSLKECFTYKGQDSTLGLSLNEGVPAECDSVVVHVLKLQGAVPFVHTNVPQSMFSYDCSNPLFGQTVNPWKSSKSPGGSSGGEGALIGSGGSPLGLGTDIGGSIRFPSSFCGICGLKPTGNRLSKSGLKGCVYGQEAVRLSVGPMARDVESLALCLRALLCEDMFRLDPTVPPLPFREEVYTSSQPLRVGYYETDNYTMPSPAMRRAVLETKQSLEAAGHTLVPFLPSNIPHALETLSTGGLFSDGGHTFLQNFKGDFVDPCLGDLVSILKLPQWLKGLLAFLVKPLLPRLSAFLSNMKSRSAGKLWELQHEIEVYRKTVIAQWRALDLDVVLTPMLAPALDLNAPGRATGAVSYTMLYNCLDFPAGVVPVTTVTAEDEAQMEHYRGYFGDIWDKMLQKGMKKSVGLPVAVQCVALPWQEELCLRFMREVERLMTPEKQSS

[3] = target: T3, NAPE-PLD mutant Q158S/Y159S (Homo sapiens, UniProt Q6IQ20, Q158S/Y159S); experiment: Inhibition of double NAPE-PLD mutant Q158S/Y159S; type: biochemical; settings: mutant unable to bind bile acids
T3 sequence (Q6IQ20 1-393 Q158S/Y159S): T1 sequence (Q6IQ20 1-393 Q320S) with Q158S, Y159S, S320Q

neutral endopeptidase = neutral endopeptidase (Homo sapiens, UniProt P08473); experiment: Selectivity: zinc-dependent enzyme neutral endopeptidase; type: biochemical; settings: 50 μM
[4] = target: carbonic anhydrase (CA) II (Homo sapiens, UniProt P00918); experiment: Selectivity: zinc-dependent enzyme carbonic anhydrase II; type: biochemical; settings: 50 μM
[5] = test system: isofunctional, but zinc-independent enzyme activities present in cytosolic and microsomal fractions of mouse brain or small intestine; experiment: Isofunctional zinc-independent enzyme activities in mouse tissue fractions; type: biochemical; settings: 300 μM
Q320A NAPE-PLD mutant = target: T4, Q320A NAPE-PLD mutant (Homo sapiens, UniProt Q6IQ20, Q320A); experiment: Inhibition of Q320A NAPE-PLD mutant; type: biochemical
T4 sequence (Q6IQ20 1-393 Q320A): T1 sequence (Q6IQ20 1-393 Q320S) with S320A

[6] = target: T5, human N-acylethanolamine acid amidase (NAAA) (Homo sapiens, UniProt Q02083); experiment: Selectivity: NAAA activity; type: biochemical; settings: 300 μM
T5 sequence (Q02083 29-359): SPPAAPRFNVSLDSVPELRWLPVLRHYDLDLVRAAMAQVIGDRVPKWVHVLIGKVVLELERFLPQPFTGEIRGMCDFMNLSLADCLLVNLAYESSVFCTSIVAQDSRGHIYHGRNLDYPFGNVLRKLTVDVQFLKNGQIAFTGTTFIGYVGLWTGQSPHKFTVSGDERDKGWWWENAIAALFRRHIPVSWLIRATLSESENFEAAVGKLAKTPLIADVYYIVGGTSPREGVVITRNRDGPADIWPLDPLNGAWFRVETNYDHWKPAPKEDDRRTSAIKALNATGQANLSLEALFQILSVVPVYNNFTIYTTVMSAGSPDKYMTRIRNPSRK

[7] = target: purified human recombinant NAPE-PLD (Homo sapiens, UniProt Q6IQ20); experiment: Inhibition of purified human recombinant NAPE-PLD; type: biochemical
How it was run: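 Purified recombinant human NAPE-PLD. Michaelis-Menten kinetics and activity time-course were run with vehicle (1% DMSO) or test compound at 50 or 100 μM. Reversibility was tested by rapid dilution after preincubating the enzyme with vehicle (1% DMSO) or test compound (100 μM).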

[8] = target: angiotensin-converting enzyme (ACE) (Homo sapiens, UniProt P12821); experiment: Selectivity: zinc-dependent enzyme ACE; type: biochemical; settings: 50 μM
Sequence of angiotensin-converting enzyme (ACE) (P12821 30-1306, species assumed): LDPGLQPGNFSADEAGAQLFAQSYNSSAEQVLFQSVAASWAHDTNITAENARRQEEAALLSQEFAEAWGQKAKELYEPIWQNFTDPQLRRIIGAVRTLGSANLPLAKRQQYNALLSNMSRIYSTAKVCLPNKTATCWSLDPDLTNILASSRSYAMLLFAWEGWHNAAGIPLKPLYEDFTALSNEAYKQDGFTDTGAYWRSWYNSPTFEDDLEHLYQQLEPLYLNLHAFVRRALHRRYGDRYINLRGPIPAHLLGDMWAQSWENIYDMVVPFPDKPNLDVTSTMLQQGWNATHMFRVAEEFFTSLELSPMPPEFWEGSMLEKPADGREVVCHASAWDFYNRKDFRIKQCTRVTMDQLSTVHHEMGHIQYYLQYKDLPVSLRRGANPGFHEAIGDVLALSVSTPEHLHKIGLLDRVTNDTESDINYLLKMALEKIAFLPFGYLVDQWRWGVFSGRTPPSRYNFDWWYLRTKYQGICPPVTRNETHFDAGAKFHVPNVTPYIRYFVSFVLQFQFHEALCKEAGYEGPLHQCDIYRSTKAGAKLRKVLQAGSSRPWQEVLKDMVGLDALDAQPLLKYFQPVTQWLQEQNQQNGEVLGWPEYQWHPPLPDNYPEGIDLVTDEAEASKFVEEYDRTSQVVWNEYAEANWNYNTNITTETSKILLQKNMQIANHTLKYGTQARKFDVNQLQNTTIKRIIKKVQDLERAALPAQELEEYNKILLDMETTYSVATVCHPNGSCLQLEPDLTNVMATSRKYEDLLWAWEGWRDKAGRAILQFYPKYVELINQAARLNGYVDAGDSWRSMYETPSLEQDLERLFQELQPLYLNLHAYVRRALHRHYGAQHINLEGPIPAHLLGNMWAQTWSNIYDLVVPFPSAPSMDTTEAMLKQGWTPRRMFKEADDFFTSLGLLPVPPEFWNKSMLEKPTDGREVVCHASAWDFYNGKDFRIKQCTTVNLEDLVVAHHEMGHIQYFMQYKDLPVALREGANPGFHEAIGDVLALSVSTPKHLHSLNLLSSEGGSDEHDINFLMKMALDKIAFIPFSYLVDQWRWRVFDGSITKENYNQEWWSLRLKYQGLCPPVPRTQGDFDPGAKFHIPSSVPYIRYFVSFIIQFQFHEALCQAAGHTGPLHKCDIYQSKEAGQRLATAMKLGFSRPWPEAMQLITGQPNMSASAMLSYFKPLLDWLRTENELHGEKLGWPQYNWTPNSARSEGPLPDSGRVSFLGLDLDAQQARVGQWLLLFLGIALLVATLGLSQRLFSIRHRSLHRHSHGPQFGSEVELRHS

Sequence of purified human recombinant NAPE-PLD (Q6IQ20 whole entry): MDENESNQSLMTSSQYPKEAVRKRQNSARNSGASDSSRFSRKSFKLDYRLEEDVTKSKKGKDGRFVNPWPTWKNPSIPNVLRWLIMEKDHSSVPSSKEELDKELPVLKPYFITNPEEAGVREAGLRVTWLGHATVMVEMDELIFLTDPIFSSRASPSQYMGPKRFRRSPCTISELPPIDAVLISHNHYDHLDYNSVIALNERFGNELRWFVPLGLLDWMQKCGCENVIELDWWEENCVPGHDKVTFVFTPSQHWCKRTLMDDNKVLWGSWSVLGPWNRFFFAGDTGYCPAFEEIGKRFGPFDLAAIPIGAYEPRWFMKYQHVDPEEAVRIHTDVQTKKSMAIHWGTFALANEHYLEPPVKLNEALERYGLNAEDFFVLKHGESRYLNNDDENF
Sequence of neutral endopeptidase (P08473 whole entry, species assumed): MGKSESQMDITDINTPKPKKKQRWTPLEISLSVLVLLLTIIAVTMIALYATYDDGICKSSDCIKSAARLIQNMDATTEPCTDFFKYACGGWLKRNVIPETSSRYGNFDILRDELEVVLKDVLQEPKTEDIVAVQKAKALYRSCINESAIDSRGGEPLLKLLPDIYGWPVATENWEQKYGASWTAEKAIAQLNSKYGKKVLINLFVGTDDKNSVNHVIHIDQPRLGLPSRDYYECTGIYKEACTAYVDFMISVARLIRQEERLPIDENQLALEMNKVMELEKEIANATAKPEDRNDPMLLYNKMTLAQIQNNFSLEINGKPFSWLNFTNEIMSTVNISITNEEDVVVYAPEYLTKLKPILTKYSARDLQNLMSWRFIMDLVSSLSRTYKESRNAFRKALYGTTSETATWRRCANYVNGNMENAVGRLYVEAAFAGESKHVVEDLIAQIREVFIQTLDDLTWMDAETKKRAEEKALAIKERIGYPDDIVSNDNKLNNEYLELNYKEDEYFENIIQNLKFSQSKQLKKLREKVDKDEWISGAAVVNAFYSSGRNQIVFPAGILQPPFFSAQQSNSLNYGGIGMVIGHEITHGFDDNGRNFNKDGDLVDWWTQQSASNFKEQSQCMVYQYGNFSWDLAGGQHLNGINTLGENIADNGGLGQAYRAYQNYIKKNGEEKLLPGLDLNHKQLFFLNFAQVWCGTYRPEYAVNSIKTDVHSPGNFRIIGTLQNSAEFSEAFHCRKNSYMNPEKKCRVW

## O=c1[nH]c(=O)c2cc(S(=O)(=O)Nc3ccc(-c4ccncc4)cc3)ccc2[nH]1 [Compound 18, 2,4-dioxo-N-[4-(4-pyridyl)phenyl]-1H-quinazoline-6-sulfonamide]
Q320S NAPE-PLD
  IC50: 36.7 ± 1.6 µM
Human HEK-293 cells
  Endogenous oleoylethanolamide (OEA) levels in HEK-293 cells: remained unmodified
  Endogenous palmitoylethanolamide (PEA) levels in HEK-293 cells: remained unmodified
  NAPE levels in HEK-293 cells: substantial accumulation
[1]
  Solubility in assay / aqueous buffer: adequate solubility
[2]
  Effect on human FAAH-1 activity: did not affect
[3]
  Susceptibility of Q158S/Y159S mutant to inhibition: as susceptible to inhibition by 18 as wild-type NAPE-PLD
Neutral endopeptidase
  Inhibitory effect on neutral endopeptidase: no inhibitory effect
[4]
  Inhibitory effect on carbonic anhydrase (CA) II: no inhibitory effect
[5]
  Effect on isofunctional zinc-independent enzyme activities: did not affect
Q320A NAPE-PLD mutant
  IC50: 89.2 ± 2.3 µM
[6]
  Effect on human NAAA activity: did not affect
[7]; 18 at 50 or 100 μM
  Time-course of NAPE-PLD inhibition: rapid
[7]; Michaelis-Menten kinetics, 18 at 50 or 100 μM
  Mechanism of NAPE-PLD inhibition (kinetic analyses): uncompetitive
[7]; preincubated with 100 μM
  Reversibility upon dilution of enzyme-inhibitor complex (rapid dilution assay): readily reversed
[8]
  Inhibitory effect on angiotensin-converting enzyme (ACE): no inhibitory effect

## O=C(Cc1cccs1)N[C@@H]1C(=O)N2C(C(=O)O)=C(/C=C/c3ccc([N+](=O)[O-])cc3[N+](=O)[O-])CS[C@H]12 [nitrocefin, reference compound]
[7]; identical conditions as 18
  Inhibition of purified NAPE-PLD (concentration-response, Figure 3a): inactive
